NPY Y1 blocker: NPY-Y1 (human) receptor antagonism | P25929 | inhibition, % at 3.6 µM | HEK293-CNG Y1 cells, membrane potential fluorescence; NPY at EC95, then isoproterenol | 200,000 compounds, 1% hits;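 active = inhibition above the campaign mean inhibition of all tested compounds plus 3 SD, cut at about 20% in these data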;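 note: 0% = DMSO wells given NPY plus isoproterenol and 100% = isoproterenol alone without NPY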
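Assay system: HEK293 cells with Y1 receptor plus CNG channel | Probe or stimulus: NPY (25 nM), isoproterenol (1 µM), Ro 20-1724 (25 µM) | Timing: Compound incubation 1 h at room temperature, readout 45 min post-stimulation | Measured by: Membrane-potential fluorescent dye readout | Benchmarks: High control isoproterenol alone, low control NPY with isoproterenol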
NPY-Y2 antag: antagonists of human neuropeptide Y receptor Y2; NPY-Y2 expressing cells, antagonist mode; inhibition, % at 2.7 µM; 140,000 compounds, 0.99% hits; in the data active = inhibition above about 17%;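 note: 0% = vehicle with agonist challenge and 100% = reference antagonist with challenge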
Target sequence (P49146 whole entry, looked up): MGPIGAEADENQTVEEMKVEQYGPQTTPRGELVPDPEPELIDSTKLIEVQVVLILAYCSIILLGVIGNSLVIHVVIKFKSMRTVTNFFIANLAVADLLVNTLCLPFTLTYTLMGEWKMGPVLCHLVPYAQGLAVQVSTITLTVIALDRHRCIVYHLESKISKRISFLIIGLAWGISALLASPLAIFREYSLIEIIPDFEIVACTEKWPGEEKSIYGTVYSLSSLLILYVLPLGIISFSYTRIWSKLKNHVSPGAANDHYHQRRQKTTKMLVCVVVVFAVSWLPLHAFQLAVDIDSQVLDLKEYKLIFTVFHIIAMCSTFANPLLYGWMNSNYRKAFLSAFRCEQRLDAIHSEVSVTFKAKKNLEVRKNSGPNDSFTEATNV
NPY2 pot ag: human NPY-Y2 potentiation or agonism, primary screen. cells expressing NPY-Y2, potentiator/agonist read-out. P49146. AID 1359. activation, % at 3.6 µM. 220,000 compounds, 0.45% hits; in the data active = activation above about 27%;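 note: cells stimulated with NPY near EC25 plus isoproterenol at EC100; 0% = vehicle plus submaximal agonist and 100% = vehicle plus saturating agonist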
Tb hexokinase: blocks Trypanosoma brucei hexokinase 1 activity; 220,000 compounds, 0.11% hits; AID 1430; recombinant TbHK1, G6PDH-coupled NADH A340; inhibition, % at 10 µM;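 active = inhibition of 50% or more in the single-dose primary screen; inactive = inhibition below 50%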
NPY1 pot ag: potentiates or activates human NPY-Y1 receptor | P25929 | NPY-Y1 expressing cells, potentiator/agonist activation | activation, % at 3.6 µM | 220,000 compounds, 0.37% hits | AID 1304; in the data active = activation above about 33%, passing the limit was not always enough;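 note: cells stimulated with NPY at EC10 then isoproterenol at EC100; 0% = low agonist plus stimulus and 100% = saturating agonist plus stimulus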
Calpain2 inh: calpain II (pig) inhibition; 220,000 compounds, 0.37% hits; purified calpain II, fluorogenic peptide substrate, 30 min; inhibition, % at 16 µM; AID 1236;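 active = inhibition above about 50%, limit read from the data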
NPY-Y1 confirm: confirmation of human NPY-Y1 receptor potentiators or agonists | AID 1546 | shares compounds with NPY1 pot ag | activation, % at 3.6 µM | cell-based NPY-Y1 potentiator/agonist assay | 280 compounds, 20% hits; in the data active = activation above about 45%;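 note: cells challenged with NPY at its EC10 plus isoproterenol stimulus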
NPY-Y2 counter: NPY-Y2 potentiation or agonism as NPY-Y1 counter-screen | shares compounds with NPY1 pot ag | HEK293-CNG cells, membrane-potential fluorescence (FLIPR), 1536-well | activation, % at 3.6 µM | 280 compounds, 20% hits | AID 1649; in the data active = activation above about 33%
NPY-Y1 ag: counter-screen for NPY-Y1 potentiators: agonists of human NPY-Y1; shares compounds with NPY1 pot ag; HEK293 Y1-CNGC, membrane potential fluorescence, agonist mode; activation, % at 3.6 µM; 280 compounds, 50% hits; AID 1697;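 active = percent activation above the mean of DMSO-only control wells plus 3 SD of those wells, cut at about 18% in these data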;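 note: cells challenged with isoproterenol plus Ro 20-1724 with no NPY in test wells; Y1 agonism lowers isoproterenol-driven cAMP and reduces probe fluorescence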
NPY-Y2 agonist: counter-screen for NPY-Y1 potentiators or agonists: agonists of NPY-Y2 | shares compounds with NPY1 pot ag | HEK293 Y2-CNGC, membrane potential fluorescence, agonist mode | activation, % at 3.6 µM | 280 compounds, 67% hits | AID 1698;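 active = activation above the solvent-only control wells' mean plus 3 SD, cut at about 11% in these data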;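 note: 0% = DMSO with isoproterenol and 100% = 40 nM NPY maximal response; agonism lowers cAMP so well fluorescence drops in active wells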
CNGC counter: blocks cyclic nucleotide gated channel in NPY-Y1 counter-screen. HEK293-CNG parental, isoproterenol cAMP, membrane potential fluorescence. shares compounds with NPY1 pot ag. 280 compounds, 42% hits. inhibition, % at 3.6 µM;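 active = inhibition above the mean of stimulated solvent-only control wells plus 3 SD, cut at about 22% in these data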;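 note: 0% = isoproterenol-stimulated DMSO wells and 100% = unstimulated DMSO wells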
The depositor's hits bear a star; x = no result shown. The list is not random: actives were taken first. Their share in the collection is about 2.3%.

SMILES	NPY Y1 blocker	NPY-Y2 antag	NPY2 pot ag	Tb hexokinase	NPY1 pot ag	Calpain2 inh	NPY-Y1 confirm	NPY-Y2 counter	NPY-Y1 ag	NPY-Y2 agonist	CNGC counter
O=C(O)CCC1(c2ccccc2)NC(=O)NC1=O (configuration not stated)	x	x	18	-3	-8	10	x	x	x	x	x
CCn1nc([N+](=O)[O-])c(C(C#N)c2nc3ccccc3n2C)c(Cl)c1=O (configuration not stated)	0	3	8	-2	-7	-138	x	x	x	x	x
CS/C(Nc1cc(Cl)ccc1Cl)=C(/C#N)C(=O)c1ccco1	x	x	6	-7	51*	42	17	7	12	16*	7
COc1ccc(CNC(=O)c2c(O)c3cccc4c3n(c2=O)CCC4)cc1OC	1	2	-16	-12	35*	-38	-8	0	-3	3	-1
O=C(O)C1CCC(Cn2c(SCc3cc(=O)n4cc(Cl)ccc4n3)nc3ccsc3c2=O)CC1 (configuration not stated)	8	x	-18	-13	-12	-65	x	x	x	x	x
Cc1onc(-c2c(Cl)cccc2Cl)c1C(=O)n1nnc2ccccc21	6	2	-13	-5	45*	18	5	-3	-4	-5	3
N#C/C(=C/c1ccc(F)cc1)c1nnc(NC(=O)c2ccccc2)s1	x	x	-2	-15	6	-69	x	x	x	x	x
Cc1onc(-c2c(Cl)cccc2Cl)c1C(N)=O	-5	5	3	-8	6	10	x	x	x	x	x
Cn1cc([N+](=O)[O-])c(C(=O)Nc2ccc(C3CCCCC3)cc2)n1	-10	x	22	-1	37*	-6	36	19	19*	17*	15
COc1ccc(S(=O)(=O)N2CCC(N3CCN(c4ccccc4OC)CC3)CC2)cc1	x	x	-9	-8	6	5	x	x	x	x	x
COc1ccc([N+](=O)[O-])cc1NC(=O)CCSCCc1ccccn1	-4	x	8	-24	16	34	x	x	x	x	x
CCN(CC)S(=O)(=O)c1cc(NC(=O)Cn2ncc(Cl)c(Cl)c2=O)ccc1C	x	x	32	16	44*	-18	36	19	22*	18*	27*
COC(=O)c1ccc(OC(C)C(=O)c2ccc(C)cc2)cc1 (configuration not stated)	8	8	-7	0	17	2	x	x	x	x	x
CCCn1nc([N+](=O)[O-])c(C(C#N)c2nc3ccccc3s2)c(Cl)c1=O (configuration not stated)	-7	4	27	-17	59*	3	20	21	17	32*	17
COc1cc(/C=C2\SC(=S)N(N3CCOCC3)C2=O)ccc1O	x	x	-4	-6	48*	24	18	10	13	10.0*	10
COc1nccnc1NS(=O)(=O)c1ccc(NS(=O)(=O)c2ccc(NC(C)=O)cc2)cc1	-1	3	-3	-9	81*	-2	5	-1	3	8	13
O=C(NCc1ccccc1Cl)c1ccc(S(=O)(=O)Nc2cccc(C(F)(F)F)c2)cc1	-4	-1	11	33	17	14	x	x	x	x	x
COc1cc(/C=C2\SC(=S)N(N3CCOCC3)C2=O)cc(OC)c1OC	4	2	-6	-6	9	-1	x	x	x	x	x
COc1ccc(C(=O)N2CCN(c3ccccn3)CC2)cc1[N+](=O)[O-]	0	x	6	-9	4	-25	x	x	x	x	x
CCC(C)C(=O)Nn1c(C2CC2)nc2cc(OC)c(OC)cc2c1=O (configuration not stated)	7	x	-9	3	-4	-18	x	x	x	x	x
